In ChEMBL document CHEMBL4052819 (2017):
In brackets after ≈: the same amount, converted by molar mass. Non-standard residues stand in square brackets, D forms with d. Residues, ends and D or L forms follow the SMILES beside them. *: point of attachment. Heptanoyl = CCCCCCC(=O)*; Octanoyl = CCCCCCCC(=O)*; Dab = NCC[C@H](N)C(=O)O; Hexanoyl = CCCCCC(=O)*

Columns and labels:
Staphylococcus aureus [1] = assay: Antibacterial activity against methicillin-resistant Staphylococcus aureus ATCC 43300 after 18 to 20 hrs by broth microdilution method; type: functional
How it was run: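 Broth microdilution in tryptic soy broth: 2-fold dilutions mixed 1:1 with ~1.5 × 10^5 CFU/mL bacterial suspension in TSB, final 0.5–32 μg/mL, 37 °C for 18–20 h. MIC = lowest concentration with no visible growth. At least three independent experiments, one replicate each.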

Staphylococcus aureus [2] = assay: Antibacterial activity against Staphylococcus aureus ATCC 29213 after 18 to 20 hrs by broth microdilution method; type: functional
How it was run: (§1)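 Broth microdilution in tryptic soy broth: 2-fold dilutions mixed 1:1 with ~1.5 × 10^5 CFU/mL inoculum, final 0.5–32 μg/mL; 37 °C, 18–20 h. MIC taken as lowest concentration giving no visible growth. At least three independent experiments, one replicate each.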

Enterococcus faecium [3] = assay: Antibacterial activity against Enterococcus faecium ATCC 19434 after 18 to 20 hrs by broth microdilution method; type: functional; how it was run: as §1
Acinetobacter baumannii [4] = assay: Antibacterial activity against Acinetobacter baumannii ATCC 19606 after 18 to 20 hrs by broth microdilution method; type: functional; details: ATCC 19606 = CIP 70.34 = JCM 6841
Klebsiella pneumoniae [5] = assay: Antibacterial activity against Klebsiella pneumoniae ATCC 13883 after 18 to 20 hrs by broth microdilution method; type: functional
Pseudomonas aeruginosa [6] = assay: Antibacterial activity against Pseudomonas aeruginosa ATCC 27853 after 18 to 20 hrs by broth microdilution method; type: functional; how it was run: as §1
Escherichia coli [7] = assay: Antibacterial activity against Escherichia coli ATCC 25922 after 18 to 20 hrs by broth microdilution method; type: functional; how it was run: as §1
Enterococcus faecium [8] = assay: Bactericidal activity against Enterococcus faecium ATCC 19434; type: functional; details: read-out: MBC99.9
How it was run: (§2)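 MBC from MIC plates at end point: 50 μL from each well with no visible growth plated on tryptic soy agar and counted. MBC taken as lowest concentration giving ≥99.9% fall in viable count relative to initial inoculum. Three independent experiments, one replicate each.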

Acinetobacter baumannii [9] = assay: Bactericidal activity against Acinetobacter baumannii ATCC 19606; type: functional; details: ATCC 19606 = CIP 70.34 = JCM 6841, read-out: MBC99.9; how it was run: as §2
Pseudomonas aeruginosa [10] = assay: Bactericidal activity against Pseudomonas aeruginosa ATCC 27853; type: functional; details: read-out: MBC99.9; how it was run: as §2
Staphylococcus aureus [11] = assay: Antibacterial activity against Staphylococcus aureus ATCC 29213 after 18 to 20 hrs in presence of 95% serum by broth microdilution method; type: functional
How it was run: (§3)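 Same microdilution with human serum as medium: compound 2-fold diluted in 100% serum, mixed 1:1 with 90% serum holding ~1.5 × 10^5 CFU/mL, giving 95% serum and final 0.5–64 μg/mL. MIC read as no visible growth after incubation as for the broth test.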

Staphylococcus aureus [12] = assay: Bactericidal activity against methicillin-resistant Staphylococcus aureus ATCC 43300; type: functional; details: read-out: MBC99.9
How it was run: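 MBC taken at the end of the MIC test: 50 μL from each well without visible growth plated on tryptic soy agar. MBC = lowest concentration giving ≥99.9% reduction in viable cells relative to the initial inoculum. Three independent experiments, one replicate each.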

Klebsiella pneumoniae [13] = assay: Bactericidal activity against Klebsiella pneumoniae ATCC 13883; type: functional; details: read-out: MBC99.9; how it was run: as §2
Escherichia coli [14] = assay: Bactericidal activity against Escherichia coli ATCC 25922; type: functional; details: read-out: MBC99.9; how it was run: as §2
Staphylococcus aureus [15] = assay: Bactericidal activity against Staphylococcus aureus ATCC 29213; type: functional; details: read-out: MBC99.9; how it was run: as §2
Escherichia coli [16] = assay: Antibacterial activity against Escherichia coli ATCC 25922 after 18 to 20 hrs in presence of 95% serum by broth microdilution method; type: functional; how it was run: as §3
Acinetobacter baumannii [17] = assay: Potentiation of rifampicin-mediated antibacterial activity against Acinetobacter baumannii ATCC 19606 assessed as decrease in rifampicin MIC at 4 ug/ml by checkerboard method relative to control; type: functional, ATCC 19606 = CIP 70.34 = JCM 6841
Klebsiella pneumoniae [18] = assay: Potentiation of rifampicin-mediated antibacterial activity against Klebsiella pneumoniae ATCC 13883 assessed as decrease in rifampicin MIC at 2 ug/ml by checkerboard method relative to control; type: functional
Acinetobacter baumannii [19] = assay: Potentiation of rifampicin-mediated antibacterial activity against Acinetobacter baumannii ATCC 19606 assessed as rifampicin MIC at 2 ug/ml by checkerboard method (reference value: 16 ug/ml); type: functional; details: ATCC 19606 = CIP 70.34 = JCM 6841
Klebsiella pneumoniae [20] = assay: Potentiation of rifampicin-mediated antibacterial activity against Klebsiella pneumoniae ATCC 13883 assessed as rifampicin MIC at 2 ug/ml by checkerboard method (reference value: 16 ug/ml); type: functional

SMILES | MIC (Staphylococcus aureus [1]) [µg/mL] | MIC (Staphylococcus aureus [2]) [µg/mL] | MIC (Enterococcus faecium [3]) [µg/mL] | MIC (Acinetobacter baumannii [4]) [µg/mL] | MIC (Klebsiella pneumoniae [5]) [µg/mL] | MIC (Pseudomonas aeruginosa [6]) [µg/mL] | MIC (Escherichia coli [7]) [µg/mL] | MBC (Enterococcus faecium [8]) [µg/mL] | MBC (Acinetobacter baumannii [9]) [µg/mL] | MBC (Pseudomonas aeruginosa [10]) [µg/mL] | MIC (Staphylococcus aureus [11]) [µg/mL] | MBC (Staphylococcus aureus [12]) [µg/mL] | MBC (Klebsiella pneumoniae [13]) [µg/mL] | MBC (Escherichia coli [14]) [µg/mL] | MBC (Staphylococcus aureus [15]) [µg/mL] | MIC (Escherichia coli [16]) [µg/mL] | fold change (FC) (Acinetobacter baumannii [17]) | fold change (FC) (Klebsiella pneumoniae [18]) | MIC (Acinetobacter baumannii [19]) [µg/mL] | MIC (Klebsiella pneumoniae [20]) [µg/mL]
CCCCCCC(=O)N[C@@H](CCN)C(=O)N[C@@H](Cc1ccccc1)C(=O)N[C@@H](CCN)C(=O)N[C@H](Cc1ccccc1)C(=O)N[C@@H](CC(C)C)C(=O)N[C@@H](CCN)C(=O)N[C@@H](C(=O)N[C@@H](CC(C)C)C(=O)N[C@@H](CO)C(N)=O)C(C)C (Heptanoyl-[Dab]F[Dab][dF]L[Dab][dV]LS-NH2) | 32 (≈ 28.2 µM) | ≥ 32 | > 32 | 32 (≈ 28.2 µM) | 8 (≈ 7.04 µM) | 2 to 4 (≈ 1.76 to 3.52 µM) | 1 to 4 (≈ 0.88 to 3.52 µM) | – | – | – | – | – | – | – | – | – | – | – | – | –
CCCCCCC(=O)N[C@@H](CCN)C(=O)N[C@H](C(=O)N[C@@H](CCN)C(=O)N[C@H](Cc1ccccc1)C(=O)N[C@@H](CC(C)C)C(=O)N[C@@H](CCN)C(=O)N[C@H](CC(C)C)C(=O)N[C@@H](CC(C)C)C(=O)N[C@@H](CO)C(N)=O)[C@@H](C)CC (Heptanoyl-[Dab]I[Dab][dF]L[Dab][dL]LS-NH2) | 16 (≈ 14.3 µM) | 16 to 32 (≈ 14.3 to 28.7 µM) | 8 to 16 (≈ 7.17 to 14.3 µM) | 8 to 16 (≈ 7.17 to 14.3 µM) | 4 (≈ 3.58 µM) | 2 to 4 (≈ 1.79 to 3.58 µM) | 1 to 4 (≈ 0.896 to 3.58 µM) | 16 (≈ 14.3 µM) | 16 (≈ 14.3 µM) | 8 to 16 (≈ 7.17 to 14.3 µM) | 32 | 16 to 32 (≈ 14.3 to 28.7 µM) | 8 (≈ 7.17 µM) | 16 (≈ 14.3 µM) | 16 to 32 (≈ 14.3 to 28.7 µM) | 16 | – | – | – | –
CCCCCCC(=O)N[C@@H](CCN)C(=O)N[C@H](C(=O)N[C@@H](CCN)C(=O)N[C@H](Cc1ccccc1)C(=O)N[C@@H](CC(C)C)C(=O)N[C@@H](CCN)C(=O)N[C@@H](C(=O)N[C@@H](CC(C)C)C(=O)N[C@@H](CO)C(N)=O)C(C)C)[C@@H](C)CC (Heptanoyl-[Dab]I[Dab][dF]L[Dab][dV]LS-NH2) | > 32 | > 32 | > 32 | > 32 | 32 (≈ 29 µM) | 4 (≈ 3.63 µM) | 4 (≈ 3.63 µM) | – | – | – | – | – | – | – | – | – | 4096 | >=8192 | 0.0078 | 0.0039
CCCCCCC(=O)N[C@@H](CCN)C(=O)N[C@H](C(=O)N[C@@H](CCN)C(=O)N[C@H](Cc1ccccc1)C(=O)N[C@@H](CC(C)C)C(=O)N[C@@H](CCN)C(=O)N[C@@H](C(=O)N[C@@H](CC(C)C)C(=O)N[C@@H](CO)C(N)=O)C(C)C)C(C)C (Heptanoyl-[Dab]V[Dab][dF]L[Dab][dV]LS-NH2) | > 32 | > 32 | > 32 | > 32 | > 32 | 16 (≈ 14.7 µM) | 16 (≈ 14.7 µM) | – | – | – | – | – | – | – | – | – | 256 - 512 | 4096 | 0.125 | 0.0156
CCCCCC(=O)N[C@@H](CCN)C(=O)N[C@H](C(=O)N[C@@H](CCN)C(=O)N[C@H](Cc1ccccc1)C(=O)N[C@@H](CC(C)C)C(=O)N[C@@H](CCN)C(=O)N[C@@H](C(=O)N[C@@H](CC(C)C)C(=O)N[C@@H](CO)C(N)=O)C(C)C)[C@@H](C)CC (Hexanoyl-[Dab]I[Dab][dF]L[Dab][dV]LS-NH2) | > 32 | > 32 | > 32 | > 32 | ≥ 32 | 8 to 16 (≈ 7.35 to 14.7 µM) | 8 to 16 (≈ 7.35 to 14.7 µM) | – | – | – | – | – | – | – | – | – | 4096 - 8192 | 8192 | 0.0078 to 0.0156 | 0.0039
CCCCCCCC(=O)N[C@@H](CCN)C(=O)N[C@@H](CCN)C(=O)N[C@@H](CCN)C(=O)N[C@H](Cc1ccccc1)C(=O)N[C@@H](CC(C)C)C(=O)N[C@@H](CCN)C(=O)N[C@@H](C(=O)N[C@@H](CC(C)C)C(=O)N[C@@H](CCN)C(N)=O)C(C)C (Octanoyl-[Dab][Dab][Dab][dF]L[Dab][dV]L[Dab]-NH2) | > 32 | ≥ 32 | > 32 | > 32 | > 32 | 16 to 32 (≈ 14.3 to 28.7 µM) | > 32 | – | – | – | – | – | – | – | – | – | 256 - 512 | 256 | 0.0312 to 0.0625 | 0.0625 to 0.125
